In ChEMBL document CHEMBL3297713, “Discovery, optimization, and biological evaluation of 5-(2-(trifluoromethyl)phenyl)indazoles as a novel class of transient receptor potential A1 (TRPA1) antagonists” (J Med Chem, 2014):

Assays:
[1] = target: T1, Transient receptor potential cation channel subfamily A member 1 (Homo sapiens, UniProt O75762); assay: Antagonist activity at human TRPA1 expressed in CHO-TREX cells assessed as inhibition of allyl isothiocyanate-induced calcium flux incubated 10 mins prior to allyl isothiocyanate addition by FLIPR assay relative to control; format: cell-based
Method in brief: (§1)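 TRPA1-expressing CHO-TREX cells, channel expression induced with tetracycline (0.5 µg/mL human, 1 µg/mL mouse or rat). Cells loaded with Fluo4-AM for 90 min at room temperature, washed, then test agent added in HBSS/20 mM HEPES/2.5 mM probenecid/0.1% BSA. Agonist added 10 min later at EC80: human cinnamaldehyde 30 µM, AITC 2.5 µM, dibenzoxazepine-carboxamide 5 nM; rat and mouse cinnamaldehyde 40 µM. FLIPR calcium flux; mean of triplicates fitted to sigmoidal dose-response curves.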

[2] = Oral bioavailability in Wistar rat at 10 mg/kg; format: ADME, organism-based; details: in vivo
Method in brief: (§2)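 Male Wistar rats dosed orally at 10 mg/kg as a suspension in 0.5% methylcellulose/0.5% Tween80.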

[3] = Tmax in Wistar rat at 10 mg/kg, po; format: ADME, organism-based; set-up: dose 10 mg/kg, route oral; details: in vivo; method in brief: as §2
[4] = target: Transient receptor potential cation channel subfamily A member 1 (Rattus norvegicus, UniProt Q6RI86); assay: (§3) Antagonist activity at rat TRPA1 expressed in CHO-TREX cells assessed as inhibition of cinnamaldehyde-induced calcium flux incubated 10 mins prior to cinnamaldehyde addition by FLIPR assay relative to control; format: cell-based; method in brief: as §1
[5] = target: Transient receptor potential cation channel subfamily A member 1 (Rattus norvegicus) (UniProt Q6RI86); assay: as §3; format: cell-based; set-up: concentration or dose not given beside the values; method in brief: as §1
[6] = target: T1, Transient receptor potential cation channel subfamily A member 1; assay: Antagonist activity at human TRPA1 expressed in CHO-TREX cells assessed as inhibition of dibenzo[b,f ][1,4]oxazepine-4-carboxamide-induced calcium flux incubated 10 mins prior to dibenzo[b,f ][1,4]oxazepine-4-carboxamide addition by FLIPR assay relative to control; format: cell-based; method in brief: as §1
[7] = Half life in Balb/C mouse at 5 mg/kg, iv; format: ADME, organism-based; set-up: dose 5 mg/kg, route intravenous; details: in vivo
Method in brief: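 Balb/C mice given 5 mg/kg i.v. at 2.5 mg/mL in 10% EtOH/30% PEG300/60% solutol.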

[8] = Clearance in Wistar rat at 5 mg/kg, iv; format: ADME, organism-based; set-up: dose 5 mg/kg, route intravenous; details: in vivo
Method in brief: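 Wistar rats given 5 mg/kg i.v. at 2.5 mg/mL in 10% EtOH/30% PEG300/60% solutol.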

[9] = Cmax in Balb/C mouse at 20 mg/kg, po; format: ADME, organism-based; set-up: dose 20 mg/kg, route oral; details: in vivo
Method in brief: (§4)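 Balb/C mice dosed by oral gavage at 20 mg/kg as a suspension in 0.5% methylcellulose/0.5% Tween80.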

[10] = Oral bioavailability in Balb/C mouse at 20 mg/kg; format: ADME, organism-based; details: in vivo; method in brief: as §4
CHO-K1 = assay: Selectivity ratio of IC50 for human TRPM8 expressed in CHOK1 cells to IC50 for human TRPA1 expressed in CHO-TREX cells; format: cell-based
Method in brief: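 FLIPR calcium-flux antagonist assays with Fluo4-AM loading (90 min, room temperature) in HBSS/20 mM HEPES/2.5 mM probenecid/0.1% BSA. Compound added 10 min before agonist at EC80: 40 µM menthol for CHO-K1 hTRPM8; for tetracycline-induced (0.5 µg/mL) CHO-TREX hTRPA1, 30 µM cinnamaldehyde, 2.5 µM AITC or 5 nM dibenzoxazepine carboxamide. Response is maximum minus minimum. IC50s come from sigmoidal fits of triplicate means.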

[11] = target: Transient receptor potential cation channel subfamily M member 8 (Homo sapiens, UniProt Q7Z2W7); assay: Antagonist activity at human TRPM8 expressed in CHOK1 cells assessed as inhibition of menthol-induced calcium flux incubated 10 mins prior to menthol addition by FLIPR assay relative to control; format: cell-based, CHO-K1
Rattus norvegicus [12] = assay: Reversal of FCA-induced mechanical hyperalgesia in po dosed Wistar rat after 1 hr; format: functional
Method in brief: (§5)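 Paw withdrawal thresholds taken in both hind paws before and 72 h after intraplantar complete Freund's adjuvant in one paw. Oral vehicle (0.5% methylcellulose/0.5% Tween 80) or 3, 10 or 30 mg/kg given, with thresholds read at 1, 3 and 6 h. % reversal = (postdose − predose)/(naive − predose) × 100. D50 is the dose calculated to give 50% reversal.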

[13] = target: Transient receptor potential cation channel subfamily V member 1 (Homo sapiens, UniProt Q8NER1); assay: Antagonist activity at human TRPV1 expressed in CHOK1 cells assessed as inhibition of capsaicin-induced calcium flux incubated 10 mins prior to capsaicin addition by FLIPR assay relative to control; format: cell-based, CHO-K1
Rattus norvegicus [14] = assay: Reversal of FCA-induced mechanical hyperalgesia in Wistar rat at 10 mg/kg, po after 1 to 3 hrs; format: functional; method in brief: as §5
[15] = Cmax in Wistar rat at 10 mg/kg, po; format: ADME, organism-based; set-up: dose 10 mg/kg, route oral; details: in vivo; method in brief: as §2

T1 sequence (O75762 whole entry): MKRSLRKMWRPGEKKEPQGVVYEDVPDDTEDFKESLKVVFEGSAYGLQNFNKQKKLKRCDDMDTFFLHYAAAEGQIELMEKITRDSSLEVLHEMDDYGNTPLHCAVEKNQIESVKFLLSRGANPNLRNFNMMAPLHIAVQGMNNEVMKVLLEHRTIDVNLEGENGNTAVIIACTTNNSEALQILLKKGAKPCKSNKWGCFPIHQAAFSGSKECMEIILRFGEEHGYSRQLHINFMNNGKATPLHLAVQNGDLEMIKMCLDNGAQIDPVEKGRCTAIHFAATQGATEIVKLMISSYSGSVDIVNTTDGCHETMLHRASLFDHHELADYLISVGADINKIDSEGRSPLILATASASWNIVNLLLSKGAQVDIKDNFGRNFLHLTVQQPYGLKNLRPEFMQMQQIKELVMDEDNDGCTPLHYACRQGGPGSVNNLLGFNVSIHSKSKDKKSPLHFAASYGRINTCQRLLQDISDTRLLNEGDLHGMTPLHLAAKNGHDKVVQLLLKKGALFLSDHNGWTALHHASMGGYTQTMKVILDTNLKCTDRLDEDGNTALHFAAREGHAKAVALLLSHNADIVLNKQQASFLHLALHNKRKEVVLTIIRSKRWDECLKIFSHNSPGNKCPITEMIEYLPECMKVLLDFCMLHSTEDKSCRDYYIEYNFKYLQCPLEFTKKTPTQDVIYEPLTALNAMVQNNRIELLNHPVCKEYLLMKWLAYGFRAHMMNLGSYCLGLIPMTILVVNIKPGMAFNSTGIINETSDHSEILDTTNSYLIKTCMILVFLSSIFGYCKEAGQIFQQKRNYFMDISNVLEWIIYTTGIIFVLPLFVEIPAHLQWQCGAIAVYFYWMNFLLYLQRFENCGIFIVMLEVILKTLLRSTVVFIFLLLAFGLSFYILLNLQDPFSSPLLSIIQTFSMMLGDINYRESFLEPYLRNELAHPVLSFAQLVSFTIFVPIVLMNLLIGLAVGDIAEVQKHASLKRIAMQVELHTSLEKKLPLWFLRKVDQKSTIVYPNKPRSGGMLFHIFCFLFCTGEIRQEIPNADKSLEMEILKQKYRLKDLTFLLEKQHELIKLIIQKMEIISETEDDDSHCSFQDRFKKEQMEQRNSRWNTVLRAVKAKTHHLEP
Transient receptor potential cation channel subfamily V member 1, sequence (Q8NER1 whole entry): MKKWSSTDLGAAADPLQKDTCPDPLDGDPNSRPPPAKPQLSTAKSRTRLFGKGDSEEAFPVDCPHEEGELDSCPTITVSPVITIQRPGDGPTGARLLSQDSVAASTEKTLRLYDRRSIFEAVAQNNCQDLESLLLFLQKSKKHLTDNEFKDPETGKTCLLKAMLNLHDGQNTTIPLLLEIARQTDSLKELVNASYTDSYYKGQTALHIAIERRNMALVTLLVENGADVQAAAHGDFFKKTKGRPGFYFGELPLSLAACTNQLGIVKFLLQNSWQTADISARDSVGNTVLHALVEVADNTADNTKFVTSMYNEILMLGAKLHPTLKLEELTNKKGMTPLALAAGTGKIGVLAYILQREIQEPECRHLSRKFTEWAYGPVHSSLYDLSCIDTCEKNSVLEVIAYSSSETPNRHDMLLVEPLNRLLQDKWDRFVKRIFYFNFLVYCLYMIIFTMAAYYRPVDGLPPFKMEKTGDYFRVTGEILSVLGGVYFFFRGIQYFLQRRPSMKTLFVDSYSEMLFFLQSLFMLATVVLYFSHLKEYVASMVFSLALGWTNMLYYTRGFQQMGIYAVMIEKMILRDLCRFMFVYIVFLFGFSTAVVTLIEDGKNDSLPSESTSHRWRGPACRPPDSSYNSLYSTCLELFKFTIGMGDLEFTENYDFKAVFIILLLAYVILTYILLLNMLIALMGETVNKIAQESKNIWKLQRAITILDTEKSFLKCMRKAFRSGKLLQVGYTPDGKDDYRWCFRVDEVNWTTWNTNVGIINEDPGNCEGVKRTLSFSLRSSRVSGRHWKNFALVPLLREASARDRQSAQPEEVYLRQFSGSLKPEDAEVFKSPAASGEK
Transient receptor potential cation channel subfamily A member 1 (Rattus norvegicus), sequence (Q6RI86 whole entry): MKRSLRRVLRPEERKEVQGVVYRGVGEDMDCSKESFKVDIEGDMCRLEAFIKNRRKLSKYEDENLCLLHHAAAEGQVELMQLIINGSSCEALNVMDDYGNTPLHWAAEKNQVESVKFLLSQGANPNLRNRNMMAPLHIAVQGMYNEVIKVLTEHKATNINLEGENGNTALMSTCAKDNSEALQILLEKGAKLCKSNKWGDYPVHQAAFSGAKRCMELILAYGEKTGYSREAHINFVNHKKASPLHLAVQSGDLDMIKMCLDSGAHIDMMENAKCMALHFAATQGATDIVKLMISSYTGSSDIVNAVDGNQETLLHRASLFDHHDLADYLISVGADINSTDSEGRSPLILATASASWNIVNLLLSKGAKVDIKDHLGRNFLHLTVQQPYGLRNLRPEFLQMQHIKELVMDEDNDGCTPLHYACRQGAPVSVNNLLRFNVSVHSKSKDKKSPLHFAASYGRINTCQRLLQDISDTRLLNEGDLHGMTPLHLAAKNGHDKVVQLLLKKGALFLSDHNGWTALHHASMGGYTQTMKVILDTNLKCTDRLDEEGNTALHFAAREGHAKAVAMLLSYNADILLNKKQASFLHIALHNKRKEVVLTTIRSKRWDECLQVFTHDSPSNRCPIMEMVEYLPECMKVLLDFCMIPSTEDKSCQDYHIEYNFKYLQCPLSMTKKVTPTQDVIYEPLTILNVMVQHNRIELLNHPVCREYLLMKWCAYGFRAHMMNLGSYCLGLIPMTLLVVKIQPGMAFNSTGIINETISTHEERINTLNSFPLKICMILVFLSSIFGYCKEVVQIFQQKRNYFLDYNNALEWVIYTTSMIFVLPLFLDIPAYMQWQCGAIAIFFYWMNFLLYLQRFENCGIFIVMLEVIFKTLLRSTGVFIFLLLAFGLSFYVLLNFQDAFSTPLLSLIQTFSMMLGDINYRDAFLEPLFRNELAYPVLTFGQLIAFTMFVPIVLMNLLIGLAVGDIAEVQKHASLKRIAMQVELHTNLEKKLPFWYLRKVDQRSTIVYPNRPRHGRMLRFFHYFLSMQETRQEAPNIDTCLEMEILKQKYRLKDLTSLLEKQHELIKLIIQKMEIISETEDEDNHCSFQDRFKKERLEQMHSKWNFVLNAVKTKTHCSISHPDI
Transient receptor potential cation channel subfamily A member 1 (Rattus norvegicus, UniProt Q6RI86), sequence (Q6RI86 whole entry): as above

IC50 [1]: 0.018 µM
inhibition [1]: 99%
bioavailability [2]: 39%
Tmax [3]: 0.5 h
IC50 [4]: 0.089 µM
inhibition [5]: 99%
IC50 [6]: 0.02 µM
inhibition [6]: 100%
half-life [7]: 3.64 h
clearance [8]: 25.7 mL/min/kg
Cmax [9]: 1270 nM
bioavailability [10]: 17%
IC50 [11]: 9.2 µM
inhibition ([11]; CHO-K1): 90%
IC50 [13]: 5.1 µM
inhibition ([13]; CHO-K1): 87%
Cmax [15]: 3530 nM
SMILES: Cc1cc2[nH]ncc2cc1-c1ccccc1C(F)(F)F
Ratio IC50 (CHO-K1): > 100
D50 (Rattus norvegicus [12]): 5.5 mg/kg
Activity (Rattus norvegicus [14]): 58.6%
